Results from different studies.
Each line is one published result; the experiments were not run side by side. Converted amounts (≈) assume the structure as drawn.
Organism: Enterococcus faecalis

| SMILES | assay | test system | conditions | endpoint | value |
| --- | --- | --- | --- | --- | --- |
| c1ccc(CN(CCN(Cc2ccccn2)Cc2ccccn2)Cc2ccccn2)nc1 | microbial killing | OG1RF |  | MBC | > 2000 µM |
| Cc1ccc(C)n1-c1ccc(-c2nnc(-c3c(Cl)cccc3Cl)[nH]2)cc1 | microbial growth, broth dilution | ATCC14506 | 18 h | MIC | 8 µg/mL (≈ 20.9 µM) |
| COc1cccc(-c2nc3ccc(C)cc3[nH]2)c1 | microbial growth, broth dilution | ATCC29212 |  | MIC | 128 µg/mL (≈ 537 µM) |
| O=C(O)CN(CCN(CC(=O)O)CC(=O)O)CC(=O)O | microbial killing | OG1RF |  | MBC | 500 µM (≈ 146 µg/mL) |
| CC1(C)S[C@@H]2[C@H](NC(=O)[C@H](N)c3ccccc3)C(=O)N2[C@H]1C(=O)O | microbial growth, agar dilution | ATCC29212 | 26.93 µM | inhibition | 100% |
| CN[C@H](CC(C)C)C(=O)N[C@H]1C(=O)N[C@@H](CC(N)=O)C(=O)N[C@H]2C(=O)N[C@H]3C(=O)N[C@H](C(=O)N[C@H](C(=O)O)c4cc(O)cc(O)c4-c4cc3ccc4O)[C@H](O)c3ccc(c(Cl)c3)Oc3cc2cc(c3O[C@@H]2O[C@H](CO)[C@@H](O)[C@H](O)[C@H]2O[C@H]2C[C@](C)(N)[C@H](O)[C@H](C)O2)Oc2ccc(cc2Cl)[C@H]1O | microbial killing, broth dilution | NCTC12697 |  | MBC | 16 µM (≈ 23.2 µg/mL) |
| Clc1ccc(-c2nc3ccccc3[nH]2)c(Cl)c1 | microbial growth, broth dilution | ATCC29212 |  | MIC | 64 µg/mL (≈ 243 µM) |
| Cc1cc(C)n(C(=O)c2ccc(-n3c(C)ccc3C)cc2)n1 | microbial growth, broth dilution | ATCC14506 | 18 h | MIC | 125 µg/mL (≈ 426 µM) |
| CCn1cc(C(=O)O)c(=O)c2cc(F)c(N3CCNCC3)cc21 | microbial killing, broth dilution | NCTC12697 |  | MBC | 4 µM (≈ 1.28 µg/mL) |
| CSc1ccc(-c2nc3ccc(C)cc3n2Cc2ccccc2)cc1 | microbial growth, broth dilution | ATCC29212 |  | MIC | 128 µg/mL (≈ 372 µM) |
